Calls of active or inactive are those of the source. No cut-off for these calls is given here.

Test [1] has as its system Spinacia oleracea. Put plainly: Inhibition of photophosphorylation in Spinacia oleracea (spinach) leaves chloroplasts by titrimetry. Format: functional. As to conditions: for IC50: read-out: I50. An outline of the steps:
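Intact spinach chloroplasts (20 μg Chl/mL) were osmotically broken in 3 mL of weakly buffered medium: 100 mM sorbitol, 10 mM KCl, 5 mM MgCl2, 0.5 mM KCN, 1 mM tricine-KOH pH 8.0, 50 μM MV and 1 mM ADP. ATP synthesis was taken from the medium alkalization rate in the linear part of illumination, calibrated by HCl back-titration, as μmol ATP (mg Chl)-1 h-1. I50 was obtained from concentration-activity plots; three replicates.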

The test system of test [2] is Spinacia oleracea. Put plainly: Increase in Magnesium-transporting ATPase activity in Spinacia oleracea (spinach) leaves chloroplasts thylakoids at 3 mM. A digest of the protocol: (§1)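 Spinach chloroplasts were isolated in 350 mM sorbitol, 5 mM ascorbate, 20 mM MES pH 6.5, centrifuged at 3000g for 60 s, washed, and resuspended in 35 mM HEPES pH 7.6. Light-triggered Mg2+-ATPase activity of thylakoid membranes was measured as released inorganic phosphate. Ammonium chloride served as positive control.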

For test [3], the system named is Spinacia oleracea. Kind of test: Increase in Magnesium-transporting ATPase activity in Spinacia oleracea (spinach) leaves chloroplasts thylakoids at 2 mM. An outline of the steps: as §1
The test system of test [4] is Spinacia oleracea. Put plainly: Increase in Magnesium-transporting ATPase activity in Spinacia oleracea (spinach) leaves chloroplasts thylakoids at 1 mM. A digest of the protocol:
as §1

Test [5] deals with Lolium perenne. Kind of test: Inhibition of photosynthetic efficiency in Lolium perenne (perennial ryegrass) assessed as effect on OJIP transients at 200 uM measured 72 hr post compound application. Format: functional, organism-based. A digest of the protocol: (§2)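 Greenhouse L. perenne sprayed 18 days after emergence (20 mM DMSO stock diluted into 0.05% Tween-20; vehicle-sprayed controls). Leaves dark-adapted 15 min, then excited with 3000 μmol photons m-2 s-1 red light (650 nm) from three LEDs. OJIP transients recorded at room temperature with a Handy PEA. PI(abs) and other parameters are shown on radar plots normalized to control.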

The subject of test [6] is Lolium perenne. Kind of test: Effect on photosynthetic efficiency in Lolium perenne (perennial ryegrass) assessed as increase in OJIP transients at 100 uM measured 72 hr post compound application. In kind it is functional. An outline of the steps:
as §2

The test system of test [7] is Lolium perenne. Kind of test: Inhibition of photosynthetic efficiency in Lolium perenne (perennial ryegrass) at 200 uM measured 24 to 72 hr post compound application. In kind it is functional. An outline of the steps:
as §2

Test [8] has as its system Lolium perenne. Put plainly: Inhibition of photosynthetic efficiency in Lolium perenne (perennial ryegrass) assessed as effect on OJIP transients at 100 uM measured 24 to 48 hr post compound application. Format: functional, organism-based. A digest of the protocol: as §2
Test [9] deals with Spinacia oleracea. Put plainly: Effect on photosynthesis efficiency in Spinacia oleracea (spinach) leaves freshly lysed chloroplasts assessed as change in chlorophyll a fluorescence at 150 to 450 uM. Format: functional. A digest of the protocol: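 Freshly lysed spinach thylakoids (20 μg Chl) were placed on filter paper with a dot-blot apparatus and dipped in 3 mL basal electron transport medium without MV, containing compound. After 5 min dark adaptation, fluorescence was excited with 3000 μmol m-2 s-1 650 nm LED light (2 s pulse) at room temperature. Wt = (Ft−F0)/(FJ−F0), difference from control used for K-band; five replicates.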

Test [10] has as its system Spinacia oleracea. Put plainly: Increase in Magnesium-transporting ATPase activity in Spinacia oleracea (spinach) leaves chloroplasts thylakoids at 200 uM. An outline of the steps: as §1
For test [11], the system named is Spinacia oleracea. Put plainly: Increase in Magnesium-transporting ATPase activity in Spinacia oleracea (spinach) leaves chloroplasts thylakoids at 300 uM. An outline of the steps:
as §1

Test [12] has as its system Spinacia oleracea. Kind of test: Inhibition of uncoupled electron transport from water to MV in Spinacia oleracea (spinach) leaves chloroplasts at 50 to 300 uM using Clark type electrode system based method. Format: functional, organism-based. A digest of the protocol:
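Water-to-MV electron transport measured with a Clark electrode in the basal medium (20 μg Chl/mL, 50 μM MV, 15 mM tricine-KOH pH 8.0, 1 min illumination), with 6 mM NH4Cl added as uncoupler.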

Test [13] relates to Spinacia oleracea. Put plainly: Inhibition of basal electron transport from water to MV in Spinacia oleracea (spinach) leaves chloroplasts at 50 to 300 uM using Clark type electrode system based method. In kind it is functional, organism-based.
Test [14] relates to Spinacia oleracea. Kind of test: Inhibition of phosphorylating noncyclic electron transport from water to MV in Spinacia oleracea (spinach) leaves chloroplasts at 50 to 300 uM using Clark type electrode system based method. Format: functional. A digest of the protocol:
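Clark-electrode measurement of water-to-MV electron flow in the basal medium (sorbitol, KCl, MgCl2, 0.5 mM KCN, 50 μM MV, 15 mM tricine-KOH pH 8.0; 20 μg Chl/mL; 1 min light), with 1 mM ADP and 3 mM KH2PO4 added.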

Test [15] concerns Spinacia oleracea. Kind of test: Increase in Magnesium-transporting ATPase activity in Spinacia oleracea (spinach) leaves chloroplasts thylakoids at 100 uM. An outline of the steps:
as §1

Test [16] concerns Physalis ixocarpa. Put plainly: Effect on biomass production in Physalis ixocarpa assessed as plant dry weight at 200 uM measured 14 days post compound application relative to untreated control. In kind it is functional. A digest of the protocol: (§3)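 Greenhouse-grown plants (pots, watered daily, 25 to 30 °C) of similar size, sprayed at 15 (P. ixocarpa) or 18 (L. perenne) days after emergence. Compound taken from a 20 mM DMSO stock into aqueous 0.05% w/v Tween-20; controls were sprayed with water containing the same DMSO and Tween-20. Plants harvested at ground level, oven-dried at 65 °C to constant weight, then weighed.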

The test system of test [17] is Physalis ixocarpa. Kind of test: Effect on biomass production in Physalis ixocarpa assessed as plant dry weight at 100 uM measured 14 days post compound application relative to untreated control. Format: functional. An outline of the steps:
as §3

For test [18], the system named is Lolium perenne. Put plainly: Effect on biomass production in Lolium perenne (perennial ryegrass) assessed as plant dry weight at 100 uM measured 14 days post compound application relative to untreated control. Format: functional. A digest of the protocol: as §3
Test [19] has as its system Lolium perenne. Kind of test: Effect on biomass production in Lolium perenne (perennial ryegrass) assessed as plant dry weight at 200 uM measured 14 days post compound application relative to untreated control. In kind it is functional. A digest of the protocol: as §3
The subject of test [20] is Physalis ixocarpa. Kind of test: Inhibition of photosynthetic efficiency in Physalis ixocarpa intact leaves assessed as increase in chlorophyll a fluorescence transients at 100 uM measured 72 hr post compound application. Format: functional, organism-based. An outline of the steps: (§4)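 P. ixocarpa plants sprayed 15 days after emergence (greenhouse, 25-30 °C; 20 mM DMSO stock diluted into 0.05% Tween-20; vehicle-sprayed controls). Leaves dark-adapted 15 min, then excited with 650 nm red LED light at 3000 μmol photons m-2 s-1. Chl a OJIP transients recorded with a Handy PEA at room temperature. PI(abs) is normalized to control; K-, J- and I-bands come from variable fluorescence difference curves; five replicates.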

Test [21] relates to Physalis ixocarpa. Kind of test: Inhibition of photosynthetic efficiency in Physalis ixocarpa intact leaves assessed as reduction in PI(abs) level at 200 uM measured 48 hr post compound application. In kind it is functional. An outline of the steps:
as §4

The test system of test [22] is Physalis ixocarpa. Kind of test: Inhibition of photosynthetic efficiency in Physalis ixocarpa intact leaves assessed as reduction in chlorophyll a fluorescence transients at 200 uM measured 48 hr post compound application. Format: functional. A digest of the protocol: as §4
In test [23] the test system is Physalis ixocarpa. Put plainly: Inhibition of photosynthetic efficiency in Physalis ixocarpa intact leaves assessed as increase in chlorophyll a fluorescence transients at 100 uM measured 48 hr post compound application. In kind it is functional. The arrangement: scale not given: the % may be the effect or the level left. A digest of the protocol:
as §4

In test [24] the test system is Physalis ixocarpa. Kind of test: Inhibition of photosynthetic efficiency in Physalis ixocarpa intact leaves assessed as reduction in PI(abs) level at 100 uM measured 48 hr post compound application. In kind it is functional. A digest of the protocol:
as §4

Test [25] relates to Physalis ixocarpa. Kind of test: Inhibition of photosynthetic efficiency in Physalis ixocarpa intact leaves assessed as effect on OJIP transients at 100 uM measured 24 hr post compound application. Format: functional, organism-based. A digest of the protocol:
as §4

Test [26] has as its system Lolium perenne. Put plainly: Effect on photosynthetic efficiency in Lolium perenne (perennial ryegrass) assessed as increase in PI(abs) transients at 100 uM measured 72 hr post compound application. In kind it is functional. An outline of the steps: as §2

A word on the inhibition: it is the share of the control response that was lost under treatment. Turning to `C[C@H]1C(=O)CC[C@@H]2[C@]1(C)CC[C@H]1[C@@]2(C)CC[C@@]2(C)[C@@H]3C[C@](C)(CO)CC[C@]3(C)CC[C@]12C`, the inhibition result in [1] is “inactive”.
Take `Cl.N`: the Activity in test [2] was found to be 234%; in [3], 252%; in test [4], 128%.
Regarding `C[C@H]1[C@@H](O)CC[C@@H]2[C@]1(C)CC[C@H]1[C@@]2(C)CC[C@@]2(C)[C@@H]3CC(C)(C)CC[C@]3(C)CC[C@]12C` [EPIFRIEDELINOL], the inhibition result in [5], in test [8], in test [12], in [13], in test [14] and in test [25] was “inactive” in each case. The Activity in test [6] was 20%; in [10], 112%; in test [11], 123%; in test [15] it was 110%; in [16] it was 101.3%; in test [17], 23.2%. The Activity worked out at 79.6% in test [18], 91.2% in test [19], 10% in test [23] and 10% in [26]. Also, the results for the inhibition at 200 µM in test [7], in [21] and in test [22] were 12%, 15% and 10%, respectively. For the same compound, the outcome in test [9] and in test [20] was Active. Further, the IC50 in [1] stood at 82 µM. Besides, in test [24], the inhibition at 100 µM was 40%.
Turning to `C[C@H]1C(=O)CC[C@@H]2[C@]1(C)CC[C@H]1[C@@]2(C)CC[C@@]2(C)[C@@H]3CC(C)(C)CC[C@]3(C)CC[C@]12C` [FRIEDELINE], the IC50 in test [1] turned out to be 182 µM.
Same read-out and setting: as for `C[C@H]1C(=O)CC[C@@H]2[C@]1(C)CC[C@H]1[C@@]2(C)CC[C@@]2(C)[C@@H]3C[C@](C)(C(=O)O)CC[C@]3(C)CC[C@]12C` [MAYTENOIC ACID], the figure is 269 µM.

The values above are taken from ChEMBL document CHEMBL3046214, “Friedelane triterpenes from Celastrus vulcanicola as photosynthetic inhibitors” (J Agric Food Chem, 2010).
